Tests used:
[1] = Cytotoxicity against human MT4 cells assessed as reduction in cell viability after 5 days by MTT assay; assay type: toxicity, cell-based; settings: time 5 day
[2] = molecular target: Structural capsid protein (Human immunodeficiency virus 1) (UniProt Q76129); assay: Ratio of Kd for HIV-1 NL4-3 monomeric capsid protein to Kd for HIV-1 NL4-3 hexameric capsid protein
[3] = molecular target: T1, Structural capsid protein (Human immunodeficiency virus 1, UniProt Q76129); assay: Binding affinity to HIV-1 NL4-3 monomeric capsid protein by SPR analysis
In short: (§1)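 SPR binding isotherms averaged over 3 replicates, with error bars as SD.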

[4] = tested on: Human immunodeficiency virus 1; assay: Antiviral activity against early stage HIV-1 infected in U87.CD4.CXCR4 cells assessed as viral infection at 1 uM preincubated with virus followed by cell addition and measured after 48 hrs by luciferase based luminometer assay (reference value: 100 +/- 8.4 %); assay type: functional
[5] = tested on: Human immunodeficiency virus 1; assay: Antiviral activity against late stage HIV-1 infected in U87.CD4.CXCR4 cells assessed as viral infection at 1 uM preincubated with virus for 48 hrs followed by cell addition and measured after 48 hrs by luciferase based luminometer assay (reference value: 100 +/- 11 %); assay type: functional; settings: time 96 hrs
[6] = molecular target: Structural capsid protein (Human immunodeficiency virus 1) (UniProt Q76129); assay: Binding affinity to HIV-1 NL4-3 hexameric capsid protein assessed as Koff by SPR analysis; settings: filed as modulator
[7] = Metabolic stability in human liver assessed as intrinsic clearance at 1 uM preincubated for 10 mins followed by NADPH addition and measured after 60 mins; settings: read-out: CLH
[8] = Metabolic stability in human liver microsomes assessed as remaining compound at 1 uM after 60 mins in presence of NADPH; assay type: ADME, Microsome; settings: read-out: Stability
In short: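 Human liver microsomes at 0.5 mg protein/mL in 100 mM potassium phosphate, compound at 1 µM final (0.99% ACN, 0.01% DMSO). After 10 min pre-warming of the microsomes at 37°C, NADPH (1 mM final, in 10 mM MgCl2) was added. Incubated at 37°C with shaking, sampled at 0, 5, 15, 30, 45 and 60 min into cold ACN with internal standards. LC-MS/MS analysis; T1/2 and CLint(mic) (µL/min/mg) from first-order kinetics.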

[9] = tested on: Human immunodeficiency virus 1; assay: Antiviral activity against HIV-1 IIIB infected in MT4 cells assessed as protection against virus induced cytotoxicity incubated for 5 days by MTT assay; assay type: functional, organism-based; settings: Human immunodeficiency virus 1, IIIB, MT4, 120 h
[10] = molecular target: T1, Structural capsid protein; assay: Binding affinity to HIV-1 NL4-3 hexameric capsid protein by SPR analysis; in short: as §1
[11] = tested on: Human immunodeficiency virus 2; assay: Antiviral activity against HIV-2 ROD infected in MT4 cells assessed as protection against virus induced cytotoxicity and measured after 5 days by MTT spectrophotometric assay; assay type: functional, organism-based; settings: Human immunodeficiency virus 2, ROD, MT4, 120 h
[12] = Selectivity index, ratio of CC50 for human MT4 cells to EC50 for HIV-2 ROD infected in human MT4 cells; assay type: toxicity, cell-based; settings: read-out: Ratio CC50/EC50
[13] = Selectivity index, ratio of CC50 for human MT4 cells to EC50 for HIV-1 IIIB infected in human MT4 cells; assay type: toxicity, cell-based; settings: read-out: Ratio CC50/EC50
[14] = tested on: Human immunodeficiency virus 1; assay: Antiviral activity against HIV-1 infected in MT4 cells; assay type: functional, organism-based; settings: Human immunodeficiency virus 1, MT4
[15] = Metabolic stability in human liver microsomes assessed as remaining compound at 1 uM after 60 mins in absence of NADPH; assay type: ADME, Microsome; settings: read-out: Stability
In short: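 No-cofactor control: human liver microsomes at 0.5 mg protein/mL in 100 mM phosphate buffer with compound at 1 µM, buffer added in place of NADPH. Incubated 60 min at 37°C with shaking, then quenched with cold ACN containing tolbutamide and labetalol internal standards. Centrifuged, supernatant diluted in water, analysed by LC-MS/MS.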

[16] = tested on: Human immunodeficiency virus 1; assay: Antiviral activity against late stage HIV-1 infected in U87.CD4.CXCR4 cells assessed as viral infection at 60 uM preincubated with virus for 48 hrs followed by cell addition and measured after 48 hrs by luciferase based luminometer assay (reference value: 100 +/- 11 %); assay type: functional; settings: time 96 hrs
[17] = tested on: Human immunodeficiency virus 1; assay: Antiviral activity against early stage HIV-1 infected in U87.CD4.CXCR4 cells assessed as viral infection at 60 uM preincubated with virus followed by cell addition and measured after 48 hrs by luciferase based luminometer assay (reference value: 100 +/- 8.4 %); assay type: functional
[18] = Metabolic stability in human microsomes assessed as intrinsic clearance at 1 uM preincubated for 60 mins followed by NADPH addition and measured after 60 mins; assay type: ADME, Microsome; settings: time 120 min, read-out: CLH

T1 sequence (Q76129 whole entry): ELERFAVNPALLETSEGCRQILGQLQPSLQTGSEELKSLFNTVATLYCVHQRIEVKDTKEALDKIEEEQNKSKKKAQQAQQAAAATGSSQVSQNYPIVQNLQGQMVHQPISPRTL
Sequence of Structural capsid protein (Human immunodeficiency virus 1) (Q76129 as listed by the source): as the sequence (Q76129 whole entry) above

| Compound | CC50 at 120 h [1] [µM] | EC50 [9] [µM] | EC50 [11] [µM] | selectivity ratio [12] | selectivity ratio [13] | further results |
| --- | --- | --- | --- | --- | --- | --- |
| Cc1[nH]c2ccccc2c1CC(=O)[C@@H](Cc1ccccc1)C(=O)N(C)c1ccccc1 | 32 | 0.75 | 4.2 |  |  | Ratio [2]: 21.4; Kd [3]: 3.4 µM; Activity [4]: -0.12%; Activity [5]: 150%; K [6]: 0.018 s⁻¹; CLint scaled at 1 µM [7]: 2.6 mL/min/kg; remaining at 1 h, 1 µM [8]: 0%; Kd [10]: 0.16 µM |
| COc1ccc(N(C)C(=O)[C@H](Cc2cc(F)cc(F)c2)NC(=O)CN2CCN(C(=O)c3ccccc3C(F)(F)F)CC2=O)cc1 | 110 | 12 | 5 | 22 | 9.2 | Ratio [2]: 2.2; Kd [3]: 12 µM; K [6]: 0.25 s⁻¹; Kd [10]: 5.3 µM |
| CC(C)(C#Cc1ccc(-c2ccc(Cl)c3c(NS(C)(=O)=O)nn(CC(F)(F)F)c23)c([C@H](Cc2cc(F)cc(F)c2)NC(=O)Cn2nc(C(F)(F)F)c3c2C(F)(F)[C@@H]2C[C@H]32)n1)S(C)(=O)=O |  |  |  |  |  | EC50 [14]: 0.000105 µM |
| COc1ccc(N(C)C(=O)[C@H](Cc2cc(F)cc(F)c2)NC(=O)CN2CCN(C(=O)c3ccccc3[N+](=O)[O-])CC2=O)cc1 | 160 | 6 | 6.3 | 25 | 27 | remaining at 1 h, 1 µM [15]: 96%; Activity [16]: 10%; Ratio [2]: 2.5; Kd [3]: 13 µM; K [6]: 0.25 s⁻¹; CLint scaled at 1 µM [7]: 3.3 mL/min/kg; Activity [17]: 8.1%; remaining at 1 h, 1 µM [8]: 0.23%; Kd [10]: 5.2 µM |
| C[C@]12CC[C@H]3[C@@H](CCC4=CC(=O)CC[C@@]43C)[C@@H]1CC[C@@H]2O [TESTOSTERONE] |  |  |  |  |  | microsomal CLint at 1 µM [18]: 83 µL/min/mg; CLint scaled at 1 µM [7]: 74 mL/min/kg |
| COc1ccc(N(C)C(=O)[C@H](Cc2ccccc2)NC(=O)CN2CCN(C(=O)c3ccccc3C(F)(F)F)CC2=O)cc1 | 130 | 21 | 2.9 | 45 | 6.2 |  |
| COc1ccc(N(C)C(=O)[C@H](Cc2cc(F)cc(F)c2)NC(=O)CN2CCN(C(=O)c3ccc(C)cc3)CC2=O)cc1 | 74 | 32 | 35 | 2.1 | 2.3 |  |
| COC(=O)c1ccc(C(=O)N2CCN(CC(=O)N[C@@H](Cc3cc(F)cc(F)c3)C(=O)N(C)c3ccc(OC)cc3)C(=O)C2)cc1 | 120 | 18 | 26 | 4.6 | 6.7 |  |
| COc1ccc(C(=O)N2CCN(CC(=O)N[C@@H](Cc3ccccc3)C(=O)N(C)c3ccc(OC)cc3)C(=O)C2)cc1 | 110 | 26 | 21 | 5.2 | 4.2 |  |
| COc1ccc(N(C)C(=O)[C@H](Cc2ccccc2)NC(=O)CN2CCN(C(=O)c3cccc([N+](=O)[O-])c3)CC2=O)cc1 | 24 | > 24 | > 24 | < 1 | < 1 |  |
| COc1ccc(N(C)C(=O)[C@H](Cc2ccccc2)NC(=O)CN2CCN(C(=O)c3ccccc3[N+](=O)[O-])CC2=O)cc1 | 180 | 22 | 2.5 | 72 | 8.2 |  |
| COc1ccc(N(C)C(=O)[C@H](Cc2ccccc2)NC(=O)CN2CCN(C(=O)c3cccc(N)c3)CC2=O)cc1 | > 230 | ≥ 200 | 27 | > 8.5 | ≥ 1 |  |
| COc1ccc(N(C)C(=O)[C@H](Cc2cc(F)cc(F)c2)NC(=O)CN2CCN(C(=O)c3ccc(Cl)cc3)CC2=O)cc1 | 19 | > 19 | > 19 | < 1 | < 1 |  |
| COc1ccc(C(=O)N2CCN(CC(=O)N[C@@H](Cc3cc(F)cc(F)c3)C(=O)N(C)c3ccc(OC)cc3)C(=O)C2)cc1 | 96 | 24 | 31 | 3.1 | 4 |  |
| COc1ccc(N(C)C(=O)[C@H](Cc2cc(F)cc(F)c2)NC(=O)CN2CCN(C(=O)c3ccccc3F)CC2=O)cc1 | 140 | 22 | 5.3 | 26 | 6.4 |  |
| COc1ccc(N(C)C(=O)[C@H](Cc2cc(F)cc(F)c2)NC(=O)CN2CCN(C(=O)c3ccc(N)cc3)CC2=O)cc1 | > 220 | 18 | 32 | > 6.9 | > 12 |  |
| COc1ccc(N(C)C(=O)[C@H](Cc2cc(F)cc(F)c2)NC(=O)CN2CCN(C(=O)c3cccc(F)c3)CC2=O)cc1 | 99 | 25 | 13 | 7.6 | 4 |  |
| COc1ccc(N(C)C(=O)[C@H](Cc2ccccc2)NC(=O)CN2CCN(C(=O)c3cccc(C(F)(F)F)c3)CC2=O)cc1 | 6.7 | > 6.7 | > 6.7 | < 1 | < 1 |  |
| COc1ccc(N(C)C(=O)[C@H](Cc2cc(F)cc(F)c2)NC(=O)CN2CCN(C(=O)c3cccc(C(F)(F)F)c3)CC2=O)cc1 | 3.7 | > 3.7 | > 3.7 | < 1 | < 1 |  |
| COc1ccc(N(C)C(=O)[C@H](Cc2cc(F)cc(F)c2)NC(=O)CN2CCN(C(=O)c3ccc([N+](=O)[O-])cc3)CC2=O)cc1 | 18 | > 18 | > 18 | < 1 | < 1 |  |
| COc1ccc(N(C)C(=O)[C@H](Cc2cc(F)cc(F)c2)NC(=O)CN2CCN(C(=O)c3cccc([N+](=O)[O-])c3)CC2=O)cc1 | 47 | 34 | > 47 | < 1 | 1.4 |  |
| COc1ccc(N(C)C(=O)[C@H](Cc2ccccc2)NC(=O)CN2CCN(C(=O)c3ccc([N+](=O)[O-])cc3)CC2=O)cc1 | 16 | > 16 | > 16 | < 1 | < 1 |  |
| O=C(O)Cc1ccccc1Nc1c(Cl)cccc1Cl [DICLOFENAC] |  |  |  |  |  | CLint scaled at 1 µM [7]: 3.3 mL/min/kg |
| COc1ccc(N(C)C(=O)[C@H](Cc2ccccc2)NC(=O)CN2CCN(C(=O)c3ccc(Cl)cc3)CC2=O)cc1 | 9 | > 8.9 | > 9 | < 1 | < 1 |  |
